{"data": "Experimental data collected from several papers", "target": "Carbonic anhydrase 2 (CA2, Homo sapiens, UniProt P00918)", "observed": "enzyme activity", "mode": "inhibitor"}
{"SMILES": "CN(C/C=C/C#CC(C)(C)C)Cc1cccc2ccccc12", "technique": "absorbance", "pH": "pH 7.4", "quantity": "IC50", "result": "32.2 µM"}
{"SMILES": "NS(=O)(=O)c1nnc(NC(=O)CCCC2CCCCC2)s1", "technique": "stopped-flow", "quantity": "Ki", "result": "8.8 nM"}
{"SMILES": "CN(C)CCC(c1ccccc1)c1ccccn1 (stereo not drawn)", "technique": "absorbance", "pH": "pH 7.4", "quantity": "IC50", "result": "22.2 µM"}
{"SMILES": "NS(=O)(=O)c1nnc(NC(=O)CCC2CCCCO2)s1 (stereo not drawn)", "technique": "stopped-flow", "quantity": "Ki", "result": "0.84 nM"}
{"SMILES": "Cc1ccc(CNC(=S)N/N=C/c2ccc(N3CCC(O)CC3)cc2)cc1", "technique": "absorbance", "quantity": "IC50", "result": "0.698 µM"}
{"SMILES": "NS(=O)(=O)c1nnc(NC(=O)CCc2ccc(F)cc2)s1", "technique": "stopped-flow", "quantity": "Ki", "result": "3.6 nM"}
{"SMILES": "COc1ccc2oc(=O)c(-c3csc(Nc4ccc(C(=O)O)cc4)n3)cc2c1", "technique": "absorbance", "quantity": "IC50", "result": "4.61 µM"}
{"SMILES": "NCCCC(=O)Nc1nnc(S(N)(=O)=O)s1", "technique": "stopped-flow", "quantity": "Ki", "result": "65.7 nM"}
{"SMILES": "CC[C@H]1OC(=O)[C@H](C)[C@@H](O[C@H]2C[C@@](C)(OC)[C@@H](O)[C@H](C)O2)[C@H](C)[C@@H](O[C@@H]2O[C@H](C)C[C@H](N(C)C)[C@H]2O)[C@](C)(O)C[C@@H](C)CN(C)[C@H](C)[C@@H](O)[C@]1(C)O", "technique": "absorbance", "pH": "pH 7.4", "quantity": "IC50", "result": "13 µM"}
{"SMILES": "OC1CCN(c2ccc(/C=N/NC(=S)NCc3ccccc3)cc2)CC1", "technique": "absorbance", "quantity": "IC50", "result": "0.504 µM"}
{"SMILES": "CCOC(=O)N1CCC(=C2c3ccc(Cl)cc3CCc3cccnc32)CC1", "technique": "absorbance", "pH": "pH 7.4", "quantity": "IC50", "result": "13.1 µM"}
{"SMILES": "CC(C)CNC(=S)N/N=C/c1ccc(N2CCC(O)CC2)cc1", "technique": "absorbance", "quantity": "IC50", "result": "0.695 µM"}
{"SMILES": "CC(C)(C)CCC(=O)Nc1nnc(S(N)(=O)=O)s1", "technique": "stopped-flow", "quantity": "Ki", "result": "10.2 nM"}
{"SMILES": "OC1CCN(c2ccc(/C=N/NC(=S)Nc3ccc(Br)cc3)cc2)CC1", "technique": "absorbance", "quantity": "IC50", "result": "0.332 µM"}
{"SMILES": "NS(=O)(=O)c1ccc(Nc2nc(-c3cc4cc(Br)ccc4oc3=O)cs2)c(Br)c1", "technique": "absorbance", "quantity": "IC50", "result": "5.86 µM"}
